Measured values: ChEMBL document CHEMBL3994572, “Antiviral Triterpenes from the Twigs and Leaves of Lyonia ovalifolia” (J Nat Prod, 2016)

Legend:
Influenza A virus = assay: Antiviral activity against Influenza A virus A/95-359 infected in MDCK cells assessed as inhibition of virus-induced cytopathic effect; assay type: functional, cell-based; conditions: A/95-359, MDCK
Outline: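 MDCK cells (2.5 × 10^4/well) seeded 24 h, PBS-washed, infected with influenza A/95-359 at 100 TCID50 for 2 h, then exposed to graded compound concentrations until control CPE reached 4+. IC50 = minimal concentration inhibiting 50% of CPE (Reed and Muench); triplicate, at least three separate experiments. […] SI = TC50/IC50.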

Coxsackievirus B3 = assay: Antiviral activity against Coxsackievirus B3 infected in African green monkey Vero cells assessed as inhibition of virus-induced cytopathic effect; assay type: functional; conditions: Enterovirus B
Outline: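 Vero monolayers were infected with Cox B3 at 100 TCID50 and allowed 2 h adsorption at 37 °C. They were then washed with PBS and kept at 37 °C in MEM with 2% FBS, with or without graded concentrations of test compounds. Read-out was CPE.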

Human alphaherpesvirus 1 = assay: Antiviral activity against Herpes simplex virus-1 F VR 733 infected in African green monkey Vero cells assessed as inhibition of virus-induced cytopathic effect; assay type: functional; conditions: Human alphaherpesvirus 1, Strain F ATCC VR 733, Vero
Outline: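 Vero cells (2.5 × 10^4/well) were seeded for 24 h, then the medium was removed. Cells were infected with HSV-1 at 100 TCID50 for 2 h, then given graded compound concentrations. Incubation continued until control CPE reached 4+. Runs were in triplicate, repeated at least three times. IC50 is the minimal concentration inhibiting 50% of CPE, by Reed and Muench.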

C[C@H](CC[C@H](O[C@@H]1OC[C@H](O)[C@H](O)[C@H]1O)C(C)(C)O)[C@H]1CC[C@@]2(C(=O)O)[C@@H]3CCC4=C(CC[C@@H](O[C@@H]5O[C@H](CO)[C@@H](O)[C@H](O)[C@H]5O)C4(C)C)C[C@H]3CC[C@]12C
IC50 (Influenza A virus): > 33.3 µM
IC50 (Coxsackievirus B3): ≥ 33.3 µM
IC50 (Human alphaherpesvirus 1): ≥ 33.3 µM

C[C@H](CC[C@H](O[C@@H]1OC[C@H](O)[C@H](O)[C@H]1O)C(C)(C)O)[C@H]1CC[C@@]2(C(=O)O)C3=C(CC[C@]12C)[C@@]1(C)CC[C@@H](O[C@@H]2OC[C@H](O)[C@H](O)[C@H]2O)C(C)(C)[C@@H]1CC3
IC50 (Influenza A virus): > 33.3 µM
IC50 (Coxsackievirus B3): ≥ 33.3 µM
IC50 (Human alphaherpesvirus 1): ≥ 33.3 µM

C[C@H](CC[C@H](O[C@@H]1OC[C@H](O)[C@H](O)[C@H]1O)C(C)(C)O)[C@H]1CC[C@@]2(C(=O)O)[C@@H]3CC[C@H]4C(=CC[C@@H](O[C@@H]5OC[C@H](O)[C@H](O)[C@H]5O)C4(C)C)C[C@H]3CC[C@]12C
IC50 (Influenza A virus): > 33.3 µM
IC50 (Coxsackievirus B3): ≥ 33.3 µM
IC50 (Human alphaherpesvirus 1): ≥ 33.3 µM

C[C@H](CC[C@H](O[C@@H]1OC[C@H](O)[C@H](O)[C@H]1O)C(C)(C)O)[C@H]1CC[C@@]2(C(=O)O)C3=C(CC[C@]12C)[C@@]1(C)CC[C@@H](O[C@@H]2O[C@H](CO)[C@@H](O)[C@H](O)[C@H]2O)C(C)(C)[C@@H]1CC3
IC50 (Influenza A virus): > 33.3 µM
IC50 (Coxsackievirus B3): ≥ 33.3 µM
IC50 (Human alphaherpesvirus 1): ≥ 33.3 µM

C[C@H](CC[C@H](O[C@@H]1OC[C@H](O)[C@H](O)[C@H]1O)C(C)(C)O)[C@H]1CC[C@@]2(C(=O)O)[C@@H]3CCC4=C(CC[C@@H](O[C@H]5OC[C@@H](O)[C@@H](O)[C@@H]5O)C4(C)C)C[C@H]3CC[C@]12C
IC50 (Influenza A virus): > 33.3 µM
IC50 (Coxsackievirus B3): ≥ 33.3 µM
IC50 (Human alphaherpesvirus 1): ≥ 33.3 µM

C[C@H](CC[C@H](O)C(C)(C)O)[C@H]1CC[C@@]2(C(=O)O)C3=C(CC[C@]12C)[C@@]1(C)CC[C@@H](O[C@@H]2O[C@H](CO)[C@@H](O)[C@H](O)[C@H]2O)C(C)(C)[C@@H]1CC3
IC50 (Influenza A virus): > 33.3 µM
IC50 (Coxsackievirus B3): ≥ 33.3 µM
IC50 (Human alphaherpesvirus 1): ≥ 33.3 µM

CC(=O)OC[C@H]1O[C@@H](O[C@@H]2CC=C3C[C@H]4CC[C@]5(C)[C@@H]([C@H](C)CC[C@H](O)C(C)(C)O)CC[C@@]5(C(=O)O)[C@@H]4CC[C@@H]3C2(C)C)[C@H](O)[C@@H](O)[C@@H]1O
IC50 (Influenza A virus): > 33.3 µM
IC50 (Coxsackievirus B3): ≥ 33.3 µM
IC50 (Human alphaherpesvirus 1): ≥ 33.3 µM

CC(=O)OC[C@H]1O[C@@H](O[C@@H]2CCC3=C(CC[C@@H]4[C@H](CC[C@]5(C)[C@@H]([C@H](C)CC[C@H](O[C@@H]6OC[C@H](O)[C@H](O)[C@H]6O)C(C)(C)O)CC[C@@]45C(=O)O)C3)C2(C)C)[C@H](O)[C@@H](O)[C@@H]1O
IC50 (Influenza A virus): > 33.3 µM
IC50 (Coxsackievirus B3): ≥ 33.3 µM
IC50 (Human alphaherpesvirus 1): ≥ 33.3 µM

C[C@H](CC[C@H](O[C@H]1O[C@@H](CO)[C@H](O)[C@@H](O)[C@@H]1O)C(C)(C)O)[C@H]1CC[C@@]2(C(=O)O)C3=C(CC[C@]12C)[C@@]1(C)CC[C@@H](O[C@@H]2O[C@H](CO)[C@@H](O)[C@H](O)[C@H]2O)C(C)(C)[C@@H]1CC3
IC50 (Influenza A virus): > 33.3 µM
IC50 (Coxsackievirus B3): ≥ 33.3 µM
IC50 (Human alphaherpesvirus 1): ≥ 33.3 µM

C[C@H]1[C@H](C)CC[C@@]23CC[C@]4(C)[C@](OC2=O)([C@H](O)C[C@@H]2[C@@]5(C)C[C@@H](O)[C@@H](O)C(CO)(CO)[C@@H]5CC[C@]24C)[C@H]13
IC50 (Influenza A virus): > 33.3 µM
IC50 (Coxsackievirus B3): ≥ 33.3 µM
IC50 (Human alphaherpesvirus 1): ≥ 33.3 µM

C[C@H]1[C@H](C)CC[C@@]23CC[C@@]4(C)[C@@]5(C)[C@H](C[C@@H](O)[C@]4(OC2=O)[C@H]13)[C@@]1(C)C[C@@H](O)[C@@H](O)[C@](C)(CO)[C@@H]1C[C@@H]5O
IC50 (Influenza A virus): > 33.3 µM
IC50 (Coxsackievirus B3): ≥ 33.3 µM
IC50 (Human alphaherpesvirus 1): ≥ 33.3 µM

C[C@H](CC[C@H](O[C@@H]1OC[C@H](O)[C@H](O)[C@H]1O)C(C)(C)O)[C@H]1CC[C@@]2(C(=O)O)[C@@H]3CC[C@H]4C(=CC[C@@H](O[C@@H]5O[C@H](CO)[C@@H](O)[C@H](O)[C@H]5O)C4(C)C)C[C@H]3CC[C@]12C
IC50 (Influenza A virus): > 33.3 µM
IC50 (Coxsackievirus B3): ≥ 33.3 µM
IC50 (Human alphaherpesvirus 1): ≥ 33.3 µM
